Experimental data: ChEMBL document CHEMBL1153955, “Indolylarylsulfones bearing natural and unnatural amino acids. Discovery of potent inhibitors of HIV-1 non-nucleoside wild type and resistant mutant strains reverse transcriptase and coxsackie B4 virus” (J Med Chem, 2009)

Key:
[1] = tested on: Vesicular stomatitis virus; test: Antiviral activity against VSV in human HEL cells assessed as protection against virus-induced cytopathicity; assay type: functional, organism-based
[2] = tested on: Human alphaherpesvirus 1; test: Antiviral activity against thymidine kinase deficient and acyclovir resistant HSV1 KOS in human HEL cells assessed as protection against virus-induced cytopathicity; assay type: functional, organism-based; conditions: Human alphaherpesvirus 1, KOS
[3] = tested on: L1210; test: Antiproliferative activity against mouse L1210 cells after 2 days; assay type: cell-based; conditions: L1210, 48 h
Procedure, shortened: (§1)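 Cells seeded at 5 × 10⁴ to 7.5 × 10⁴ cells/200 µL with or without serial compound dilutions; incubated at 37 °C for 2 days (L1210) or 3 days (Molt4/C8, CEM). Cell numbers counted with a Coulter counter. CC₅₀ = concentration reducing proliferation by 50% versus untreated controls, read from plots of cell number (% of control) against concentration. Means of at least two independent experiments.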

[4] = tested on: Human respirovirus 3; test: Antiviral activity against Parainfluenza virus type 3 in african green monkey Vero cells assessed as protection against virus-induced cytopathicity; assay type: functional, organism-based; conditions: Human respirovirus 3, Vero
Procedure, shortened: (§2)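 Confluent cell monolayers inoculated with 100 CCID₅₀ virus. After 1-2 h adsorption, residual virus removed and cultures incubated with varying compound concentrations. Cytopathicity scored once it reached completion in untreated infected controls. EC₅₀ = dose reducing virus-induced cytopathogenicity by 50%.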

[5] = tested on: Human immunodeficiency virus 1; test: Antiviral activity against HIV1 with reverse transcriptase Y181I mutation in human CEM cells assessed as protection against virus-induced cytopathicity; assay type: functional, organism-based; conditions: Human immunodeficiency virus 1, CCRF-CEM
Procedure, shortened: (§3)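 CEM cells (~3 × 10⁵ cells/mL) were infected with ~100 CCID₅₀ virus per mL and seeded with serial compound dilutions. After 4 days at 37 °C, syncytium (giant cell) formation was scored microscopically. EC₅₀ is the concentration giving 50% protection against virus cytopathicity.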

[6] = Antiproliferative activity against human Molt4/C8 cells after 3 days; assay type: cell-based; conditions: MOLT-4, 72 h; procedure, shortened: as §1
[7] = target: Human immunodeficiency virus type 1 reverse transcriptase (Human immunodeficiency virus 1, UniProt Q72547); test: Inhibition of HIV1 reverse transcriptase p66/p51; conditions: read-out: IC50
[8] = tested on: Respiratory syncytial virus; test: Antiviral activity against RSV Long in human HeLa cells assessed as protection against virus-induced cytopathicity; assay type: functional, organism-based; procedure, shortened: as §2
[9] = target: Human immunodeficiency virus type 1 reverse transcriptase (Human immunodeficiency virus 1, UniProt Q72547, L100I); test: Inhibition of HIV1 reverse transcriptase p66/p51 L100I mutant; conditions: read-out: IC50
Procedure, shortened: (§4)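 Substrate was 0.5 µg poly(rA)/oligo(dT) 10:1 (0.3 µM 3′-OH ends) with 10 µM [³H]dTTP, at 37 °C. Acid-precipitable radioactivity was counted on GF/C filters after TCA washes.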

[10] = tested on: Human immunodeficiency virus 1; test: Antiviral activity against HIV1 with reverse transcriptase K103N mutation in human CEM cells assessed as protection against virus-induced cytopathicity; assay type: functional, organism-based; conditions: Human immunodeficiency virus 1, CCRF-CEM; procedure, shortened: as §3
[11] = tested on: Mammalian orthoreovirus 1; test: Antiviral activity against Reovirus 1 in african green monkey Vero cells assessed as protection against virus-induced cytopathicity; assay type: functional, organism-based; conditions: Mammalian orthoreovirus 1, Vero; procedure, shortened: as §2
[12] = tested on: CCRF-CEM; test: Antiproliferative activity against human CEM cells after 3 days; assay type: cell-based; conditions: 72 h; procedure, shortened: as §1
[13] = tested on: Human immunodeficiency virus 2; test: Antiviral activity against HIV2 ROD in human CEM cells assessed as protection against virus-induced cytopathicity after 4 days; assay type: functional, organism-based; conditions: Human immunodeficiency virus 2, ROD, CCRF-CEM, 96 h
Procedure, shortened: (§5)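 CEM cells (~3 × 10⁵ cells/mL) infected with ~100 CCID₅₀ per mL of HIV-1 (IIIB) or HIV-2 (ROD), then seeded into wells containing compound dilutions. After 4 days at 37 °C, syncytium (giant cell) formation was examined microscopically. EC₅₀ = concentration protecting CEM cells from HIV cytopathicity by 50%.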

[14] = tested on: Felid alphaherpesvirus 1; test: Antiviral activity against Feline herpesvirus in feline […] cells assessed as inhibition of virus-induced cytopathicity; assay type: functional, organism-based
[15] = tested on: Human alphaherpesvirus 1; test: Antiviral activity against HSV1 KOS in human HEL cells assessed as protection against virus-induced cytopathicity; assay type: functional, organism-based; conditions: Human alphaherpesvirus 1, KOS
[16] = tested on: Human immunodeficiency virus 1; test: Antiviral activity against HIV1 with reverse transcriptase Y188L mutation in human CEM cells assessed as protection against virus-induced cytopathicity; assay type: functional, organism-based; conditions: Human immunodeficiency virus 1, CCRF-CEM; procedure, shortened: as §3
[17] = target: Human immunodeficiency virus type 1 reverse transcriptase (Human immunodeficiency virus 1, UniProt Q72547, K103N); test: Inhibition of HIV1 reverse transcriptase p66/p51 K103N mutant; conditions: read-out: IC50; procedure, shortened: as §4
[18] = Cytotoxicity against feline CRFK cells by MTS assay; assay type: cell-based, Felis catus; conditions: cat
[19] = tested on: Punta Toro virus; test: Antiviral activity against Punta Toro virus in african green monkey Vero cells assessed as protection against virus-induced cytopathicity; assay type: functional, organism-based; procedure, shortened: as §2
[20] = tested on: Influenza B virus; test: Antiviral activity against influenza B virus in MDCK cells assessed as reduction of virus-induced cytopathicity by visual cytopathic effect scoring method; assay type: functional, organism-based
[21] = tested on: Human immunodeficiency virus 1; test: Antiviral activity against HIV1 with reverse transcriptase L100I mutation in human CEM cells assessed as protection against virus-induced cytopathicity; assay type: functional, organism-based; conditions: Human immunodeficiency virus 1, CCRF-CEM; procedure, shortened: as §3
[22] = Cytotoxicity against MDCK cells assessed as drug level causing microscopically detectable alteration of normal cell morphology; assay type: cell-based, Canis lupus familiaris; conditions: dog
[23] = tested on: Influenza A virus H3N2; test: Antiviral activity against influenza H3N2 virus in MDCK cells assessed as reduction of virus-induced cytopathicity by MTS method; assay type: functional, organism-based
[24] = target: Human immunodeficiency virus type 1 reverse transcriptase (Human immunodeficiency virus 1, UniProt Q72547, Y181I); test: Inhibition of HIV1 reverse transcriptase p66/p51 Y181I mutant; conditions: read-out: IC50; procedure, shortened: as §4
[25] = Cytotoxicity against african green monkey Vero cells assessed as drug level causing microscopically detectable alteration of normal cell morphology after 3 days; assay type: cell-based; conditions: chlorocebus sabaeus
Procedure, shortened: (§6)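 Serial compound dilutions added to confluent HeLa or Vero monolayers. MCC = minimum concentration causing microscopically detectable alteration of cell morphology after 3 days of incubation.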

[26] = tested on: Influenza A virus H3N2; test: Antiviral activity against influenza H3N2 virus in MDCK cells assessed as reduction of virus-induced cytopathicity by visual cytopathic effect scoring method; assay type: functional, organism-based
[27] = Cytotoxicity against human HEL cells assessed as drug level causing microscopically detectable alteration of normal cell morphology after 3 days; assay type: cell-based
[28] = Cytotoxicity against human HeLa cells assessed as drug level causing microscopically detectable alteration of normal cell morphology after 3 days; assay type: cell-based; procedure, shortened: as §6
[29] = tested on: Influenza A virus; test: Antiviral activity against influenza H1N1 virus in MDCK cells assessed as reduction of virus-induced cytopathicity by MTS method; assay type: functional, organism-based; conditions: Influenza A virus, H1N1, MDCK
[30] = tested on: Coxsackievirus B4; test: Antiviral activity against Coxsackievirus B4 in human HeLa cells assessed as protection against virus-induced cytopathicity; assay type: functional, organism-based; conditions: Enterovirus B; procedure, shortened: as §2
[31] = tested on: Vaccinia virus; test: Antiviral activity against Vaccinia virus Lederle in human HEL cells assessed as protection against virus-induced cytopathicity; assay type: functional, organism-based; conditions: Orthopoxvirus vaccinia
[32] = tested on: Vesicular stomatitis virus; test: Antiviral activity against VSV in human HeLa cells assessed as protection against virus-induced cytopathicity; assay type: functional, organism-based
[33] = tested on: Human immunodeficiency virus 1; test: Antiviral activity against HIV1 with reverse transcriptase Y181C mutation in human CEM cells assessed as protection against virus-induced cytopathicity; assay type: functional, organism-based; conditions: Human immunodeficiency virus 1, CCRF-CEM; procedure, shortened: as §3
[34] = tested on: Human immunodeficiency virus 1; test: Antiviral activity against HIV1 3B in human CEM cells assessed as protection against virus-induced cytopathicity after 4 days; assay type: functional, organism-based; conditions: Human immunodeficiency virus 1, 3B, CCRF-CEM, 96 h; procedure, shortened: as §5
[35] = tested on: Human alphaherpesvirus 2; test: Antiviral activity against HSV2 G in human HEL cells assessed as protection against virus-induced cytopathicity; assay type: functional, organism-based; conditions: Human alphaherpesvirus 2, strain G; procedure, shortened: as §2
[36] = tested on: Coxsackievirus B4; test: Antiviral activity against Coxsackievirus B4 in african green monkey Vero cells assessed as protection against virus-induced cytopathicity; assay type: functional, organism-based; conditions: Enterovirus B; procedure, shortened: as §2
[37] = tested on: Sindbis virus; test: Antiviral activity against Sindbis virus in african green monkey Vero cells assessed as protection against virus-induced cytopathicity; assay type: functional, organism-based; procedure, shortened: as §2
[38] = tested on: Feline coronavirus; test: Antiviral activity against Feline coronavirus in feline […] cells assessed as inhibition of virus-induced cytopathicity; assay type: functional, organism-based; conditions: Alphacoronavirus 1
[39] = Cytotoxicity against MDCK cells by MTS assay; assay type: cell-based, Canis lupus familiaris; conditions: dog
[40] = tested on: Influenza A virus; test: Antiviral activity against influenza H1N1 virus in MDCK cells assessed as reduction of virus-induced cytopathicity by visual cytopathic effect scoring method; assay type: functional, organism-based
[41] = tested on: Influenza B virus; test: Antiviral activity against influenza B virus in MDCK cells assessed as reduction of virus-induced cytopathicity by MTS method; assay type: functional, organism-based

Cc1cc(C)cc(S(=O)(=O)c2c(C(=O)NCC(N)=O)[nH]c3ccc(Cl)cc23)c1 showed an EC50 [1] greater than 100 µM, an EC50 [2] greater than 100 µM and an IC50 [3] of 220 µM. For the same compound, the EC50 [4] was greater than 100 µM, the IC50 [5] was greater than 1 µM and the IC50 [6] was 15 µM. The IC50 [7] was 0.026 µM, the EC50 [8] was greater than 100 µM and the IC50 [9] was 0.161 µM. The IC50 [10] was 0.029 µM, the EC50 [11] was greater than 100 µM and the IC50 [12] was 92 µM. For the same compound, the EC50 [13] was greater than 50 µM, the EC50 [14] was greater than 100 µM and the EC50 [15] was greater than 100 µM. It also gave an IC50 [16] of 0.69 µM, an IC50 [17] of 0.28 µM and a CC50 [18] greater than 100 µM. For the same compound, the EC50 [19] was greater than 100 µM, the EC50 [20] was greater than 4 µM and the IC50 [21] was 0.008 µM. The MCC [22] was 20 µM, the EC50 [23] was greater than 4 µM and the IC50 [24] was 1.65 µM. It also gave an MCC at 72 h [25] greater than 100 µM, an EC50 [26] greater than 4 µM and an MCC at 72 h [27] greater than 100 µM. The MCC at 72 h [28] was 100 µM, the EC50 [29] was greater than 4 µM and the EC50 [30] was no less than 20 µM. It also gave an EC50 [31] greater than 100 µM, an EC50 [32] greater than 100 µM and an IC50 [33] of 0.074 µM. For the same compound, the EC50 [34] was 0.0019 µM, the EC50 [35] was greater than 100 µM and the EC50 [36] was greater than 100 µM. The EC50 [37] was greater than 100 µM, the EC50 [38] was greater than 100 µM and the CC50 [39] was 44.1 µM. It also gave an EC50 [40] greater than 4 µM and an EC50 [41] greater than 4 µM.
Work on Cc1cc(C)cc(S(=O)(=O)c2c(C(=O)NC(C)CC(N)=O)[nH]c3ccc(Br)cc23)c1 (configuration not stated) yielded an EC50 [1] greater than 4 µM, an EC50 [2] greater than 4 µM and an IC50 [3] of 16 µM. It also gave an EC50 [4] greater than 20 µM, an IC50 [6] of 16 µM and an IC50 [7] of 0.081 µM. The EC50 [8] was greater than 20 µM, the IC50 [9] was 0.296 µM and the EC50 [11] was greater than 20 µM. It also gave an IC50 [12] of 18 µM, an EC50 [13] greater than 10 µM and an EC50 [14] greater than 4 µM. For the same compound, the EC50 [15] was greater than 4 µM, the IC50 [17] was 0.321 µM and the CC50 [18] was 11.1 µM. The EC50 [19] was greater than 20 µM, the EC50 [20] was greater than 4 µM and the MCC [22] was no less than 4 µM. The EC50 [23] was greater than 4 µM, the IC50 [24] was 15.8 µM and the MCC at 72 h [25] was no less than 20 µM. For the same compound, the EC50 [26] was greater than 4 µM, the MCC at 72 h [27] was 20 µM and the MCC at 72 h [28] was no less than 20 µM. For the same compound, the EC50 [29] was greater than 4 µM, the EC50 [30] was no less than 20 µM and the EC50 [31] was greater than 4 µM. For the same compound, the EC50 [32] was greater than 20 µM, the EC50 [34] was 0.0015 µM and the EC50 [35] was greater than 4 µM. The EC50 [36] was greater than 20 µM, the EC50 [37] was greater than 20 µM and the EC50 [38] was greater than 4 µM. The CC50 [39] was 79 µM, the EC50 [40] was greater than 4 µM and the EC50 [41] was greater than 4 µM.
